Legend:
Mustela putorius furo [1] = assay: Toxicity in ferret infected with Influenza A virus Port Chalmers/1/73 (H3N2) assessed as change in body weight at 13 mg/kg administered intranasally 7 times on day 0 and 9 times on day 1 to day 3 measured after 7 days relative to untreated control; assay type: organism-based; parameters: dose 13 mg/kg; conditions: in vivo, inhaled_or_intranasal, 168 h
In short: (§1)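 Infected ferrets (700–1500 g, groups of three, untreated controls) were dosed intranasally each hour with 0.2 mL of a 50 mg/mL solution in distilled water: 7 doses on day 0 and 9 on days +1 to +3. Body weight was recorded throughout and expressed as % change.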

Mustela putorius furo [2] = assay: Toxicity in ferret infected with Influenza A virus Port Chalmers/1/73 (H3N2) assessed as change in body weight at 8 mg/kg administered intranasally 7 times on day 0 and 9 times on day 1 to day 3 measured after 7 days relative to untreated control; assay type: organism-based; parameters: dose 8 mg/kg; conditions: in vivo, inhaled_or_intranasal, 168 h; in short: as §1
Mustela putorius furo [3] = assay: Toxicity in ferret infected with Influenza A virus Port Chalmers/1/73 (H3N2) assessed as change in body weight at 16 mg/kg administered intranasally 7 times on day 0 and 9 times on day 1 to day 3 measured after 7 days relative to untreated control; assay type: organism-based; parameters: dose 16 mg/kg; conditions: in vivo, inhaled_or_intranasal, 168 h; in short: as §1
Influenza A virus [4] = assay: (§2) Antiviral activity against Influenza A virus Port Chalmers/1/73 (H3N2) infected in ferret assessed as reduction in rectal temperature at 8 to 16 mg/kg administered intranasally 7 times on day 0 and 9 times on day 1 to day 3 relative to untreated control; assay type: functional; conditions: dose mg/kg 8-16
In short: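 Infected ferrets (700–1500 g, groups of three, untreated controls) received hourly intranasal 0.2 mL of a 50 mg/mL aqueous solution: 7 doses on day 0 and 9 on days +1 to +3. Rectal temperature was recorded and readings >39.5 °C and >40.0 °C were counted on days +1 to +4.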

Influenza A virus [5] = assay: as §2, with “in viral excretion by measuring hemagglutination units per ml” for “in rectal temperature”, “at 13” for “at 8 to 16”, “day 2 measured on day 2” for “day 3”; assay type: functional
In short: (§3)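 Ferrets (700–1500 g, groups of three, untreated control group) were infected intranasally on day 0. Unanaesthetized animals received 0.2 mL of a 50 mg/mL solution in distilled water intranasally, from 2 h post-infection, hourly: 7 doses on day 0 and 9 daily on days +1 to +3. Nasal washings were titrated for hemagglutination with 0.5% washed chicken erythrocytes (HAU/mL) on days +2 to +4.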

Influenza A virus [6] = assay: (§4) Antiviral activity against Influenza A virus Port Chalmers/1/73 (H3N2) infected in ferret assessed as reduction in viral excretion by measuring hemagglutination units per ml at 13 mg/kg administered intranasally 7 times on day 0 and 9 times on day 1 to day 3 measured on day 3 relative to untreated control; assay type: functional; in short: as §3
Influenza A virus [7] = assay: as §4, with “on day 4 relative to” for “on day 3 relative to”; assay type: functional; in short: as §3
Influenza A virus [8] = assay: as §4, with “at 8” for “at 13”, “day 2” for “day 3”; assay type: functional; in short: as §3
Influenza A virus [9] = assay: as §4, with “ml at 8 mg/kg administered” for “ml at 13 mg/kg administered”, “on day 4 relative to” for “on day 3 relative to”; assay type: functional; in short: as §3
Influenza A virus [10] = assay: as §4, with “at 16” for “at 13”, “day 2” for “day 3”; assay type: functional; in short: as §3
Influenza A virus [11] = assay: as §4, with “16” for “13”; assay type: functional; in short: as §3
Influenza A virus [12] = assay: as §4, with “ml at 16 mg/kg administered” for “ml at 13 mg/kg administered”, “on day 4 relative to” for “on day 3 relative to”; assay type: functional; in short: as §3
[13] = Solubility in water; assay type: physicochemical; conditions: buffer
[14] = Stability in unbuffered aqueous solutions at pH >6 assessed as compound hydrolysis; assay type: physicochemical; conditions: unbuffered aqueous solution
[15] = Stability in unbuffered aqueous solutions at pH >6 assessed as compound decarboxylation; assay type: physicochemical

CNC1=NC(=O)C(C(C)c2cn(C(=O)OCC(C)(C)N(C)C)c3ccccc23)S1.Cl (racemic)
Activity (Mustela putorius furo [1]): -3.3%
Activity (Mustela putorius furo [2]): -0.4%
Activity (Mustela putorius furo [3]): -3.2%
T (Influenza A virus [4]): >40 °C
Activity (Influenza A virus [5]): <4 HAU/ml
Activity (Influenza A virus [6]): <4 HAU/ml
Activity (Influenza A virus [7]): <4 HAU/ml
Activity (Influenza A virus [8]): <4 HAU/ml
Activity (Influenza A virus [9]): <4 HAU/ml
Activity (Influenza A virus [10]): <4 HAU/ml
Activity (Influenza A virus [11]): <4 HAU/ml
Activity (Influenza A virus [12]): <4 HAU/ml
solubility [13]: soluble
Stability [14]: Unstable
Stability [15]: Unstable
